Screens from PubChem BioAssay.
OXTR ag: human OXTR agonists, primary screen, fluorescence, CHO-OTR cells, Fluo-8 calcium; Oxytocin receptor (Homo sapiens), P30559; Fluo-8 calcium fluorescence; normalized: DMSO 0%, oxytocin 100%; activation, % at 3 µM; 0.32% of 320,000 active; AID 2435, 2010;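 active = activation above the mean of all tested compounds plus 3 SD, cutoff set per screening run, cut at about 20% in these data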;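 note: peak over basal fluorescence ratio from a 100 s FLIPR kinetic read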
OX1R antag-1: antagonists of human orexin 1 receptor (OX1R). Orexin/Hypocretin receptor type 1 (Homo sapiens), O43613. OX1R-expressing cells, FRET antagonist read-out. inhibition, % at 6.6 µM. 1.8% of 330,000 active. AID 485270, 2010; in the data active = inhibition mostly above about 38%, no sharp cut-off; inactive = mostly below about 40%
OXTR potentiate: human OXTR potentiators, primary screen, fluorescence, CHO-OTR cells, Fluo-8 calcium; Oxytocin receptor (Homo sapiens), P30559; Fluo-8 calcium fluorescence, potentiator mode; 0% = oxytocin EC15, 100% = EC100; activation, % at 3 µM; 0.061% of 320,000 active; AID 2445, 2010;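 active = activation above that plate's cutoff, the mean activation of tested compounds plus 3 SD, cut at about 6.6% in these data, passing the limit was not always enough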
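test system = CHO-OTR cells, human receptor | compound = single-point 3.0 µM | schedule = 6 min compound pre-incubation at room temperature, 100 s kinetic read | signal = Fluo-8 no-wash calcium dye fluorescence, excitation 470-495 nm, emission 515-575 nm | repeats = single well per compound, singlicate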
CHO parental Ca: ATP-evoked calcium signal inhibitors, parental CHO, primary screen, counter-screen for OX1R antagonist project, cell-based, fluorescence, Fluo-8 calcium dye | inhibition, % at 5.6 µM | AID 463079, 2010 | 0.63% of 330,000 active | parental CHO-K1, ATP-induced calcium, Fluo-8 fluorescence;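 active = inhibition above that plate's mean sample inhibition plus 3 SD, cut at about 26% in these data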
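Assay system – parental CHO cells · Reagent – ATP stimulus · Detection – intracellular calcium via Fluo-8 no-wash fluorescent dye · Evaluation – percent inhibition of ATP-evoked calcium rise, normalized to controls · Controls – ATP wells versus no-ATP DMSO wells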
V1aR counter: agonists of human V1a receptor, primary screen, counter-screen for OXTR agonist project, fluorescence, CHO-V1R cells; 0.25% of 320,000 active; Fluo-8 calcium fluorescence, agonist mode; 0% DMSO, 100% 3 nM vasopressin; AID 2797, 2010; activation, % at 3 µM;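 active = activation above the mean activation of all tested compounds plus 3 SD, per screening run, cut at about 20% in these data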;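 note: signal is peak over basal fluorescence ratio across a 100 second FLIPR read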
Target sequence (P37288 whole entry, looked up): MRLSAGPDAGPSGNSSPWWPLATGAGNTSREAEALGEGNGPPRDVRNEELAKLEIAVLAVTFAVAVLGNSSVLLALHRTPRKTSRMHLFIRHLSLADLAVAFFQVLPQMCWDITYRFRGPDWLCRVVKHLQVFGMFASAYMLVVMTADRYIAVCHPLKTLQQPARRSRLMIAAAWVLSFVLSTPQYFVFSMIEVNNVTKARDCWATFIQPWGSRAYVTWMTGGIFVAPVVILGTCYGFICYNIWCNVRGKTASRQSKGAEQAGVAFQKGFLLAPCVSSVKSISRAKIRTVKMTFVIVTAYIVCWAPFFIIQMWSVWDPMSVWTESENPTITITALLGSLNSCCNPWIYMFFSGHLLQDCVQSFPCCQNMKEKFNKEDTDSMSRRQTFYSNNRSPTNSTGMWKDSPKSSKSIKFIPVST
OX1R antag-2: OX1R (HCRTR1) antagonists, primary screen, fluorescence, CHO/OX1R cells, Fluo-8 calcium, orexin A; Orexin/Hypocretin receptor type 1 (Homo sapiens), O43613; Fluo-8 calcium fluorescence; inhibition, % at 5 µM; 0.43% of 330,000 active; AID 434989, 2010;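 active = inhibition above its plate's threshold, mean inhibition of all tested compounds on the plate plus 3 SD, cut at about 37% in these data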
V1aR agonist cf: V1a receptor agonists, calcium signal, confirmation, Fluo-8 calcium fluorescence, CHO-V1R cells; agonist; 20% of 180 active; activation, % at 3 µM; shares compounds with V1aR counter; AID 434964, 2010;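 active = average activation exceeds primary screen hit cutoff, cut at about 21% in these data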;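 note: peak over basal fluorescence ratio during a 100 s FLIPR read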
OXTR counter: human OXTR agonists, counter-screen for V1R agonist project, fluorescence, CHO-OTR cells, triplicate; shares compounds with V1aR counter; activation, % at 3 µM; 10% of 180 active; Fluo-8 calcium fluorescence;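 active = mean activation over three repeats above the cutoff from the earlier oxytocin receptor agonist screen, cut at about 20% in these data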;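 note: peak over minimum fluorescence ratio within a 100 second FLIPR read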
OX1R Fluo8 conf: OX1R (HCRTR1) antagonists, confirmation, fluorescence, CHO/OX1R cells, Fluo-8 calcium, orexin A. inhibition, % at 5 µM. AID 492963, 2010. shares compounds with OX1R antag-2. 38% of 1,100 active. orexin A calcium Fluo-8 fluorescence; in the data active = inhibition above about 29%
CHO Ca triplic: ATP-evoked calcium inhibition in parental CHO, counter-screen for OX1R antagonist project, cell-based, fluorescence, CHO-K1, triplicate; inhibition, % at 5.6 µM; 9.3% of 1,100 active; AID 492965, 2010; ATP-induced calcium, Fluo-8 fluorescence; shares compounds with OX1R antag-2;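 active = inhibition above a per-plate limit, the mean inhibition of that plate's test compounds plus 3 SD, cut at about 25% in these data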
Each line names hits and unclear results; the compound was inactive in the other large screens (follow-up assays come after a bar, where shown). In the library only some 2.7% were active in any assay of this set; here they are far more common.

CCC(Oc1ccc(Br)cc1)C(=O)N1CCN(c2ncccn2)CC1 (stereo unspecified)	none
O=C(OCCN1C(=O)c2cccc3c(N4CCOCC4)ccc(c23)C1=O)c1ccccc1Cl	OX1R antag-1 68.6, CHO parental Ca 90.7, V1aR counter 25.7, OX1R antag-2 82.2 | V1aR agonist cf 30.3 | OXTR counter 42.3
Cc1cccc(N2CCN(C(=O)C3CCN(c4ncnc5c4nc4n5CCCCC4)CC3)CC2C)c1 (stereo unspecified)	none | OX1R Fluo8 conf inactive | CHO Ca triplic inactive
O=C(/C=C/c1ccc(F)cc1)NC(=S)NNC(=O)[C@H]1C[C@@H]1c1ccccc1	V1aR counter 26 | V1aR agonist cf inactive | OXTR counter inactive
C=CCn1cc(CN2CCC(C(=O)Nc3cccc(-c4cccc(Cl)c4)c3)CC2)c(C)n1	V1aR counter 22 | V1aR agonist cf inactive | OXTR counter inactive
O=C(CSc1ncc(-c2ccc(F)cc2)n1Cc1ccco1)Nc1nccs1	V1aR counter 29 | V1aR agonist cf inactive | OXTR counter inactive | OX1R Fluo8 conf inactive | CHO Ca triplic inactive
COc1ccc(OC)c2c1C(=O)c1ccccc1C2=O	OX1R antag-1 65.4, V1aR counter 23.2 | V1aR agonist cf 33.5 | OXTR counter 20.9
COc1ccc(NC(=O)COc2ccccc2Cc2ccccc2)cc1S(N)(=O)=O	none | OX1R Fluo8 conf inactive | CHO Ca triplic inactive
c1cc2c3c(cccc3c1)NC1(CCC3(CC1)Nc1cccc4cccc(c14)N3)N2	V1aR counter 32 | V1aR agonist cf inactive | OXTR counter inactive
CN(c1ccccc1)S(=O)(=O)c1cccc(NC(=O)COc2ccccc2)c1	none | OX1R Fluo8 conf inactive | CHO Ca triplic inactive
Cc1cccc(N/C(N)=N/c2nc(C)cc(C)n2)c1	V1aR counter 21.5 | V1aR agonist cf inactive | OXTR counter inactive
Cc1ccc(-n2nnnc2-c2cnc3ccc(Cl)cc3c2-c2ccccc2)cc1	none
CCn1c(SCC(=O)Nc2ccc(F)cc2)nnc1-c1cnccn1	none
CCCCCCCCCCOC(=O)Cn1c(COc2ccccc2OC)[n+](C)c2ccccc21	CHO parental Ca 84, V1aR counter 56, OX1R antag-2 77 | V1aR agonist cf inactive | OXTR counter inactive
C(=C\n1nnc2ccccc21)/c1ccc[nH]1	none
C/C(=N/NC(=O)c1ccncc1)c1cc2ccc(O)cc2oc1=O	V1aR counter 30 | V1aR agonist cf 584 | OXTR counter 700 | OX1R Fluo8 conf 66 | CHO Ca triplic 54
COc1cc(/C=C2\SC(=O)N(CC(=O)Nc3ccccc3F)C2=O)cc(Cl)c1O	V1aR counter 21.6 | V1aR agonist cf 66.6 | OXTR counter 59.5
Fc1ccc(CSc2ccc3nnc(-c4cccs4)n3n2)cc1	V1aR counter 24 | V1aR agonist cf inactive | OXTR counter inactive
Cc1ccc(S(=O)(=O)N2[C@@H](c3ccc(Br)cc3)C(C(=O)O)=CC[C@H]2c2cccs2)cc1	none
CCOC(=O)c1cc2c(=O)n3ccccc3nc2n(CCOC)c1=NC(=O)C(C)(C)C	none
O=C(Nc1ccc([N+](=O)[O-])cc1)Nc1ccc2c(c1)OCCO2	none | OX1R Fluo8 conf inactive | CHO Ca triplic inactive
CC1(C)CC(=O)C(C(C2=C(O)CC(C)(C)CC2=O)c2ccc(Cl)c([N+](=O)[O-])c2)C(=O)C1 (stereo unspecified)	V1aR counter 48.1 | V1aR agonist cf inactive | OXTR counter inactive
Nc1nc(-c2ccccn2)nc(N)c1Cc1ccc(Cl)cc1Cl	V1aR counter 21.6 | V1aR agonist cf inactive | OXTR counter inactive
COc1ccccc1N1CCNC(C)C1=O (stereo unspecified)	none
CC1CCC(NC(=O)COC(=O)CSc2ccc(C(N)=O)cc2[N+](=O)[O-])CC1 (stereo unspecified)	none
CC(C)[C@H](N)c1nnc(SC/C=C/c2ccccc2)o1	none
Cc1nnc(NC(=O)CC(C)c2ccccc2)s1 (stereo unspecified)	none
COc1ccc(Cl)cc1C(=O)NNC(=S)NC(=O)c1cc(-c2ccccc2)nc2ccccc12	V1aR counter 26 | V1aR agonist cf 35 | OXTR counter 21
CCSc1nc(O)cc(=O)n1CC	V1aR counter 25 | V1aR agonist cf inactive | OXTR counter inactive
O=C(c1ccccc1)N1CCN(c2ccc([N+](=O)[O-])cc2-n2cccc2)CC1	none
CC(C)C(=O)N1CCN(c2ccc(NC(=O)COc3ccccc3[N+](=O)[O-])cc2)CC1	none | OX1R Fluo8 conf inactive | CHO Ca triplic inactive
O=C(C1CC1)N1CCc2cc(S(=O)(=O)NCCCN3CCCCC3)ccc21	none
O=c1c(-c2nc3ccccc3s2)cccn1Cc1ccc(Cl)cc1	V1aR counter 22 | V1aR agonist cf inactive | OXTR counter inactive
Nc1nc(N(Cc2ccccc2)Cc2ccccc2)nc(C(F)(F)F)n1	none
N#CC1=C(N)NC(SCc2ccccc2)=C(C#N)C12CCCC2	none
COc1ccc(-c2c(C(F)(F)F)nn(C)c2NC(C)=O)cc1	none
CN(CC(=O)NCc1ccc(F)cc1)CC(=O)Nc1ccc(Cl)c(C(F)(F)F)c1	CHO parental Ca 67, V1aR counter 29, OX1R antag-2 57 | V1aR agonist cf inactive | OXTR counter inactive
O=c1[nH]cnc2nn(-c3ccccc3)nc12	none
